Assay results gathered from unrelated publications.
Compare with care: the assays were run in different laboratories.
MAPK14: Mitogen-activated protein kinase 14 (MAPK14, Homo sapiens, UniProt Q16539)
MAPK14 T106M: Mitogen-activated protein kinase 14 (MAPK14, Homo sapiens, UniProt Q16539, T106M)

`O=C(Nc1cnn(-c2csc(C(=O)NC3COC3)c2)c1)Nc1c(F)cccc1Cl` gave a remaining activity of 105% (MAPK14; enzyme activity, inhibitor; 5 µM).
For `O=C1NC(=O)c2cc(Nc3ccc(F)cc3)c(Nc3ccc(F)cc3)cc21`, the remaining signal was 88.3% (MAPK14; cell-free assay; 0.5 µM).
`CC(C)(C)c1nc2c(s1)c1nc(N)ncc1c1ccc(NS(=O)(=O)c3c(F)cccc3F)c(F)c12` gave a remaining activity of 96% (MAPK14; enzyme activity, inhibitor, radiometric; 1 µM).
For `Nc1ncnc2occ(-c3ccc(NC(=O)Nc4cc(C(F)(F)F)ccc4F)cc3)c12`, the remaining signal was 0% (MAPK14; cell-free assay, inhibitor; 20 µM).
The activity vs control of `c1nc2c(Nc3ccc4c(c3)OCCO4)nc(Nc3ccc4c(c3)OCCO4)nc2[nH]1` is reported as 90% (MAPK14; enzyme activity, inhibitor; 10 µM).
The remaining binding of `N#CC1(c2ccccn2)CCN(Cc2cc(C(=O)N3CCCC3)c(=O)n3ccccc23)CC1` is reported as 86% (MAPK14; cell-free assay, competition with immobilised ligand; 1 µM).
With `Cc1cnc(NC2CCOCC2)nc1-n1cnc(C(=O)NC(CN)c2cc(F)cc(Cl)c2)c1` (stereo not shown) the remaining activity was 77% (MAPK14; enzyme activity, inhibitor, radiometric; 1 µM).
`O=C1NC(c2ccccn2)Sc2ccccc21` (stereo not shown) has a remaining binding of 81% (MAPK14; cell-free assay, competition with immobilised ligand; 1 µM).
For `CCN(CC)CCNC(=O)c1c(C)[nH]c(/C=C2\C(=O)Nc3ccc(F)cc32)c1C`, the inhibition was 9% (MAPK14 T106M; enzyme activity, inhibitor; 10 µM).
`COc1cc(/C=C/C(=O)CC(=O)/C=C/c2ccc(O)c(OC)c2)ccc1O` gave an activity vs control of 104% (MAPK14; enzyme activity, inhibitor; 1 µM).
`Cc1cc(NC(=O)c2cccc3cc(-c4cccc5[nH]nc(N)c45)ccc23)ccc1F` has an activity vs control of 85% (MAPK14; enzyme activity, inhibitor; 0.1 µM).
`CN(C)C1CCN(CC#Cc2nn(C3CCCC3)c3nc(NCc4ccccc4)ncc23)C1` (stereo not shown) gave an inhibition of 4% (MAPK14; enzyme activity, inhibitor, FRET; 10 µM).
With `Cc1cc(NC(=O)c2cccc(S(F)(F)(F)(F)F)c2)cc(-n2ccn3nc(-c4cccnc4)cc23)c1` the remaining binding was 100% (MAPK14; cell-free assay, competition with immobilised ligand; 1 µM).
The remaining signal of `CSc1nc(-c2ccnc(N[C@@H](C)c3ccccc3)c2)c(-c2ccc(F)cc2)[nH]1` (racemic) is reported as 7.64% (MAPK14; cell-free assay; 0.5 µM).
The remaining activity of `CC(C)(O)[C@H]1CC[C@H](Nc2ccc3ncc(-c4cccc(C(F)(F)F)c4)n3n2)CC1` is reported as 86.4% (MAPK14; enzyme activity, inhibitor; 1 µM).
`O=C(NS(=O)(=O)c1ccc(NCC2CCOCC2)c([N+](=O)[O-])c1)c1ccc(N2CCN(Cc3ccc(C(F)(F)F)cc3-c3ccc(Cl)cc3)CC2)cc1Oc1cnc2[nH]ccc2c1` gave a remaining binding of 97% (MAPK14; cell-free assay, competition with immobilised ligand; 1 µM).
`COc1cc(Nc2cnc(C#N)c(O[C@H](C)CN(C)C)n2)ncc1-c1cnn(C)c1` gave a remaining activity of 102% (MAPK14; enzyme activity, inhibitor, radiometric; 1 µM).
The remaining activity of `Cc1ccc(NC(=O)c2ccc(C)c(C(F)(F)F)c2)cc1C#Cc1nn(C2CCC(O)CC2)c2ncnc(N)c12` (stereo not shown) is reported as 88% (MAPK14 T106M; enzyme activity, inhibitor; 10 µM).
`O=C(NC[C@@H]1[C@H]2CN(C(=O)OCc3cc(C(F)(F)F)cc(C(F)(F)F)c3)C[C@@H]12)c1ccc2[nH]nnc2c1` has a remaining binding of 100% (MAPK14; cell-free assay, competition with immobilised ligand; 1 µM).
The inhibition of `Cc1ccc(Nc2nccc(N(C)c3ccc4c(C)n(C)nc4c3)n2)cc1S(N)(=O)=O` is reported as 4% (MAPK14 T106M; enzyme activity, inhibitor; 0.3 µM).
With `O=C(Nc1cnn(-c2csc(C(=O)NC3COC3)c2)c1)Nc1ccccc1Cl` the remaining activity was 142% (MAPK14; enzyme activity, inhibitor; 5 µM).
`Cc1nc(Cc2cccc(C(F)(F)F)c2)sc1-c1ccc(C(N)=O)nc1` has a remaining binding of 100% (MAPK14; cell-free assay, competition with immobilised ligand; 1 µM).
For `FC(F)c1nc2ccccc2n1-c1nc(N2CCOCC2)nc(N2CCOCC2)n1`, the remaining activity was 89% (MAPK14; enzyme activity, inhibitor; 10 µM).
`C#Cc1cccc(Nc2ncnc3cc(OCCOC)c(OCCOC)cc23)c1` has a remaining signal of 95.3% (MAPK14; cell-free assay; 0.5 µM).
For `CC1=C(C#N)[C@@H](c2ccc3[nH]nc(C)c3c2)C(C#N)=C(c2ccc(Cl)cc2)N1`, the remaining binding was 100% (MAPK14; cell-free assay, competition with immobilised ligand; 1 µM).
`CNC(=O)c1cc(Oc2ccc(NC(=O)Nc3ccc(Cl)c(C(F)(F)F)c3)cc2)ccn1` gave an inhibition of 90% (MAPK14 T106M; enzyme activity, inhibitor; 10 µM).
For `CC(C)(O)c1cncc(-c2nc3ccc(F)cc3n2C2CC2)c1`, the remaining binding was 100% (MAPK14; cell-free assay, competition with immobilised ligand; 1 µM).
`CC(C)(C)C(=O)c1sc(NC2CCCCC2)nc1N` gave a remaining activity of 102% (MAPK14; enzyme activity, inhibitor; 10 µM).
